The source of these data is ChEMBL document CHEMBL4184319, “Fluorescent-Labeled Selective Adenosine A2B Receptor Antagonist Enables Competition Binding Assay by Flow Cytometry” (J Med Chem, 2018).

For data set [1], the target named is T1, Adenosine receptor A1 (Homo sapiens, UniProt P30542).
T1 sequence (P30542 whole entry): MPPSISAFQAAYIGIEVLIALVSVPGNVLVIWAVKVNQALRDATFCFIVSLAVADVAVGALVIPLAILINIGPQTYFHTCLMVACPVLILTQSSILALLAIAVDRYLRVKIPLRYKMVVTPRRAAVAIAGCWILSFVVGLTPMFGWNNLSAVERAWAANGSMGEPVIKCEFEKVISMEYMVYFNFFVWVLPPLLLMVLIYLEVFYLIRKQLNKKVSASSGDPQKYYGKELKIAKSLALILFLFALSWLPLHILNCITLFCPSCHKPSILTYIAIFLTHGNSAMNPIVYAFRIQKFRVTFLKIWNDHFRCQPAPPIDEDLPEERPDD
The data set can be described thus: Displacement of [3H]CCPA from recombinant human adenosine A1 receptor expressed in CHO cell membranes after 90 mins by liquid scintillation counting method. The method in brief: (§1)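 [³H]CCPA (1 nM) used with rat brain cortical or human A1-CHO membranes, 90 min at rt. Membranes pre-incubated 10-15 min with ADA 0.12 IU/mL. Nonspecific binding defined with 10 µM CADO. Compounds dissolved in DMSO, 2.5 % final. Filtration on GF/B filters with ice-cold Tris-HCl washes, then scintillation counting. Curves used 6-7 concentrations spanning 3 log units. At least three experiments, in duplicate (human) or triplicate (rat).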

In data set [2] the target is T2, Adenosine receptor A2b (Mus musculus, UniProt Q60614).
T2 sequence (Q60614 whole entry): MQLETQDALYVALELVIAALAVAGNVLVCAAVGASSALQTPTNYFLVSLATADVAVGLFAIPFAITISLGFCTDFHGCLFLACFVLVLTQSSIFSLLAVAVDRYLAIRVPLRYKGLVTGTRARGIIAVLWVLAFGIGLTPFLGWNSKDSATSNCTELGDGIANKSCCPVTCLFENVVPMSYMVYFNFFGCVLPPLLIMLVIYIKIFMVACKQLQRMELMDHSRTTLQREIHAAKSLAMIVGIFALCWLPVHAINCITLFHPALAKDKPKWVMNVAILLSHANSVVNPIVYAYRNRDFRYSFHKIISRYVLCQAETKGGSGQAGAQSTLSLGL
The data set can be described thus: Displacement of [3H]PSB-603 from recombinant mouse adenosine A2B receptor expressed in CHO cell membranes after 75 mins by liquid scintillation counting method. The method in brief:
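[³H]PSB-603 (0.3 nM) used with CHO membranes expressing human, mouse or rat A2BAR, 75 min at rt. Membranes pre-incubated 10-15 min with ADA 0.12 IU/mL. Nonspecific binding defined with 10 µM DPCPX. DMSO 2.5 % final. Filtration on GF/B with ice-cold 50 mM Tris-HCl pH 7.4 containing 0.1 % BSA, then scintillation counting. Curves used 6-7 concentrations over 3 log units. At least three experiments.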

Data set [3] has as its target Adenosine receptor A2a (Homo sapiens, UniProt P29274). The data set can be described thus: Displacement of [3H]MSX-2 from recombinant human adenosine A2A receptor expressed in HEK cell membranes after 30 mins by liquid scintillation counting method. The method in brief: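 [³H]MSX-2 (1 nM) used with rat striatal or human A2A-HEK membranes, 30 min at rt. Membranes pre-incubated 10-15 min with ADA 0.12 IU/mL. Nonspecific binding defined with 10 µM CGS15943. DMSO 2.5 % final. GF/B filtration, then scintillation counting. Curves used 6-7 concentrations over 3 log units. At least three experiments, in duplicate (human) or triplicate (rat).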
On the technique in general: Displacement assays read how much labelled ligand stays bound in the presence of the test substance.

Data set [4] has as its target T3, Adenosine receptor A1 (Rattus norvegicus, UniProt P25099).
T3 sequence (P25099 whole entry): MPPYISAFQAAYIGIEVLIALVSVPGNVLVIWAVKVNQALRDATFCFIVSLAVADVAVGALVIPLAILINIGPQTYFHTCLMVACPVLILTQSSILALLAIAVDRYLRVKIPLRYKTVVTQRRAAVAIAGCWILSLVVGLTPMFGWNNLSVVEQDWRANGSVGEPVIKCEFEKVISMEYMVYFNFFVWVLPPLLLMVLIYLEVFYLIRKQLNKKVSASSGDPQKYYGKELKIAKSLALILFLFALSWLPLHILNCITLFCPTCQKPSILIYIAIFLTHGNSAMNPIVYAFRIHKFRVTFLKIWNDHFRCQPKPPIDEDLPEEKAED
The data set can be described thus: Displacement of [3H]CCPA from adenosine A1 receptor in rat brain cortical membranes after 90 mins by liquid scintillation counting method. In kind it is cell membranes. The method in brief:
as §1

For data set [5], the species on record is Homo sapiens. The data set can be described thus: Selectivity ratio of Ki for recombinant human adenosine A3 receptor expressed in CHO cell membranes to Ki for recombinant human adenosine A2B receptor expressed in CHO cell membranes. It counts as cell-based.
Data set [6] is filed under the species Homo sapiens. The data set can be described thus: Selectivity ratio of Ki for recombinant human adenosine A1 receptor expressed in CHO cell membranes to Ki for recombinant human adenosine A2B receptor expressed in CHO cell membranes. It counts as cell-based.
Data set [7] in a line: Binding affinity to wild type CHO cell membranes at 100 nM after 15 mins by confocal microscopic method. In kind it is cell-based, Cricetulus griseus. Conditions: chinese hamster, 0.25 h, 0.1 µM. The method in brief: (§2)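 Live CHO cells stably expressing human A2BAR (or wild-type CHO as control) grown on chambered coverslips to about 80 % confluency. Incubated with fluorescent ligand (100 nM) for 15 min at 37°C, alone or after 30 min pre-incubation with PSB-603 (100 nM) or DPCPX (1 µM). Confocal laser scanning imaging with identical settings across conditions. Three similar experiments.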

Data set [8] deals with T4, Adenosine receptor A2b (Homo sapiens) (UniProt P29275).
T4 sequence (whole entry): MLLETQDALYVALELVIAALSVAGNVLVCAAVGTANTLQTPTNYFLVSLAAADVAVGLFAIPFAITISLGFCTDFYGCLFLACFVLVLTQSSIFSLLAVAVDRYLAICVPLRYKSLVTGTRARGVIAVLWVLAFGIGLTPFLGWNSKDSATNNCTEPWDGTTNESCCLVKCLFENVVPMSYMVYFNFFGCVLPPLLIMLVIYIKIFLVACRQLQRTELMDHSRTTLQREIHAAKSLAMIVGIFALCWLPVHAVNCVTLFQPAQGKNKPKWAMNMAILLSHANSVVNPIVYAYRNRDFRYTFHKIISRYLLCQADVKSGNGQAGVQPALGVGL
The data set can be described thus: Binding affinity to recombinant human adenosine A2B receptor expressed in CHO cell membranes at 100 nM after 15 mins in presence of PSB-603 by confocal microscopic method. In kind it is cell-based. The method in brief:
as §2

The nature of data set [9]: Selectivity ratio of Ki for recombinant human adenosine A3 receptor expressed in CHO cell membranes to Ki for recombinant mouse adenosine A2B receptor expressed in CHO cell membranes. In kind it is cell-based.

One may read the Ki as a measure of affinity in units of concentration, obtained from inhibition or displacement.

Active and inactive are the calls of the source. The rule behind the calls is not given here.

Sequence of Adenosine receptor A2a (P29274 whole entry): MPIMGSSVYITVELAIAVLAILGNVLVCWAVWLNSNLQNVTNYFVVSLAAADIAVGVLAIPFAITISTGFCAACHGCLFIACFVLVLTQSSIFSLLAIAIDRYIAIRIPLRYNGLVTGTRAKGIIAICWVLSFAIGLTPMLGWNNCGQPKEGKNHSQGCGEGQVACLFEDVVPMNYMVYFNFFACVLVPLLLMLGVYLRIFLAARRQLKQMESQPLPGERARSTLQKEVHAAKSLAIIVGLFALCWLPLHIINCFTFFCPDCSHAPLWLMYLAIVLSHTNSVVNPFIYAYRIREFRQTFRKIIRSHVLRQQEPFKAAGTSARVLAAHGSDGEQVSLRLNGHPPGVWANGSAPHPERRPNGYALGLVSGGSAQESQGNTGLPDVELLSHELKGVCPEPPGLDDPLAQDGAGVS

In the case of `CCCn1c(=O)[nH]c2nc(-c3ccc(OCC(=O)NCCC4=C5C(C)=CC(C)=[N+]5[B-](F)(F)n5c(C)cc(C)c54)cc3)[nH]c2c1=O`, the Ki in data set [1] was not below 10 µM; in [2] it was 0.00132 µM; in [3], more than 10 µM; in data set [4], 0.422 µM. Besides, the Ratio Ki in [5], in data set [6] and in data set [9] was more than 1000 in each case. Moreover, in data set [7], the Activity result is “Not Active”. The result in data set [8] was inactive.
